Calls of active or inactive are those of the source.
Legend:
[1] = Partition coefficient (logP); type: physicochemical; conditions: octanol/water
Mus musculus [2] = experiment: In vivo anticonvulsant activity against electric shock induced seizures(MES) in mice 4 hr after ip administration; active at 300 mg/kg; type: functional, organism-based; parameters: dose 300 mg/kg
Mus musculus [3] = experiment: In vivo anticonvulsant activity against pentylene tetrazole seizure threshold(SMC) in mice 0.5 hr after sc administration; active at 600 mg/kg; type: functional, organism-based; parameters: dose 600 mg/kg
Mus musculus [4] = experiment: In vivo anticonvulsant activity against electric shock induced seizures(MES) in mice 0.5 hr after ip administration; active at 300 mg/kg; type: functional, organism-based; parameters: dose 300 mg/kg
[5] = target: GABA B receptor (Rattus norvegicus) (UniProt Q9Z0U4+O88871); experiment: (§1) Displacement of [3H]GABA from GABA-B binding sites in brain homogenates (relative to 100 uM baclofen) at 100 uM; type: tissue-based
How it was run: (§2)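 Rat brain membrane binding (male Sprague-Dawley) using 10 nM [3H]GABA, with 100 µM isoguvacine present to block GABA-A sites. Test concentration 100 µM. Percent inhibition expressed relative to 100 µM baclofen. Mean of two separate experiments, each in triplicate.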

Mus musculus [6] = experiment: In vivo anticonvulsant activity against electric shock induced seizures(MES) in mice 0.5 hr after ip administration; active at 600 mg/kg; type: functional, organism-based; parameters: dose 600 mg/kg
Mus musculus [7] = experiment: In vivo anticonvulsant activity against electric shock induced seizures(MES) in mice 0.5 hr after ip administration; ++ indicates activity at 300 mg/kg.; type: functional, organism-based; parameters: dose 300 mg/kg
Mus musculus [8] = experiment: In vivo anticonvulsant activity against electric shock induced seizures(MES) in mice 4 hr after ip administration; + indicates activity at 600 mg/kg.; type: functional, organism-based; parameters: dose 600 mg/kg
Mus musculus [9] = experiment: In vivo neurotoxicity at 600 mg/kg, number of animals exhibiting neurotoxicity in the rotarod test / number of animals tested 4 hr; 2/2; type: toxicity, organism-based; parameters: dose 600 mg/kg
Mus musculus [10] = experiment: In vivo neurotoxicity at 600 mg/kg, number of animals exhibiting neurotoxicity in the rotarod test / number of animals tested at 0.5 hr; 4/4; type: toxicity, organism-based; parameters: dose 600 mg/kg
Mus musculus [11] = experiment: In vivo neurotoxicity at 600 mg/kg, number of animals exhibiting neurotoxicity in the rotarod test / number of animals tested 4 hr; 0/2; type: toxicity, organism-based; parameters: dose 600 mg/kg
Mus musculus [12] = experiment: In vivo neurotoxicity at 600 mg/kg, number of animals exhibiting neurotoxicity in the rotarod test / number of animals tested at 0.5 hr; 1/4; type: toxicity, organism-based; parameters: dose 600 mg/kg
Mus musculus [13] = experiment: In vivo anticonvulsant activity against electric shock induced seizures(MES) in mice; 104-131; type: functional
[14] = target: T1, GABA-A receptor; anion channel (Rattus norvegicus) (UniProt O09028+P15431+P18506+P18508+P19969+P20236+P23574+P23576+P28471+P28473+P30191+P62813+P63079+P63138+Q91ZM7+Q9ES14); experiment: Displacement of [3H]-GABA from Gamma-aminobutyric acid A receptor binding sites in brain homogenates (relative to 1 mM GABA) at 100 uM; type: tissue-based
How it was run: (§3)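 Male Sprague-Dawley rat brain, frozen, homogenized in 50 mM Tris-citrate (pH 7.1 at 4 °C). Membranes treated with 0.05% Triton X-100 for 30 min at 37 °C and resuspended at 0.5–1.0 mg/mL protein. Incubated with 8 nM [3H]GABA for 5 min at 4 °C, stopped by centrifugation, and counted by scintillation. Test concentration 100 µM. Expressed as percent of the inhibition given by 1 mM GABA. Mean of two experiments, each in triplicate.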

Mus musculus [15] = experiment: In vivo anticonvulsant activity against pentylene tetrazole seizure threshold(SMC) in mice 4 hr after sc administration; inactive at 600 mg/kg; type: functional, organism-based; parameters: dose 600 mg/kg
Mus musculus [16] = experiment: In vivo anticonvulsant activity against electric shock induced seizures(MES) in mice 0.5 hr after ip administration; inactive at 600 mg/kg; type: functional, organism-based; parameters: dose 600 mg/kg
Mus musculus [17] = experiment: In vivo anticonvulsant activity against electric shock induced seizures(MES) in mice 4 hr after ip administration; inactive at 600 mg/kg; type: functional, organism-based; parameters: dose 600 mg/kg
Mus musculus [18] = experiment: In vivo neurotoxicity at 600 mg/kg, number of animals exhibiting neurotoxicity in the rotarod test / number of animals tested at 0.5 hr; type: toxicity, organism-based; parameters: dose 600 mg/kg
Mus musculus [19] = experiment: In vivo neurotoxicity at 600 mg/kg, number of animals exhibiting neurotoxicity in the rotarod test / number of animals tested 4 hr; type: toxicity, organism-based; parameters: dose 600 mg/kg
Mus musculus [20] = experiment: In vivo anticonvulsant activity against pentylene tetrazole seizure threshold(SMC) in mice 0.5 hr after sc administration; inactive at 600 mg/kg; type: functional, organism-based; parameters: dose 600 mg/kg
Mus musculus [21] = experiment: In vivo anticonvulsant activity against electric shock induced seizures(MES) in mice 0.5 hr after ip administration; + indicates activity at 600 mg/kg.; type: functional, organism-based; parameters: dose 600 mg/kg
Mus musculus [22] = experiment: In vivo anticonvulsant activity against electric shock induced seizures(MES) in mice 4 hr after ip administration; + indicates activity at 600 mg/kg; type: functional, organism-based; parameters: dose 600 mg/kg
Mus musculus [23] = experiment: In vivo anticonvulsant activity against pentylene tetrazole seizure threshold(SMC) in mice 4 hr after sc administration; - indicates inactive at 600 mg/kg; type: functional, organism-based; parameters: dose 600 mg/kg
Mus musculus [24] = experiment: In vivo neurotoxicity at 600 mg/kg, number of animals exhibiting neurotoxicity in the rotarod test / number of animals tested at 0.5 hr; 0/4; type: toxicity, organism-based; parameters: dose 600 mg/kg
Mus musculus [25] = experiment: In vivo anticonvulsant activity against pentylene tetrazole seizure threshold(SMC) in mice 0.5 hr after sc administration; +++ indicates activity at 100 mg/kg; type: functional, organism-based; parameters: dose 100 mg/kg
Mus musculus [26] = experiment: In vivo neurotoxicity at 600 mg/kg, number of animals exhibiting neurotoxicity in the rotarod test / number of animals tested 4 hr; 1/2; type: toxicity, organism-based; parameters: dose 600 mg/kg
Mus musculus [27] = experiment: In vivo anticonvulsant activity against pentylene tetrazole seizure threshold(SMC) in mice 4 hr after sc administration; + indicates activity at 600 mg/kg.; type: functional, organism-based; parameters: dose 600 mg/kg
Mus musculus [28] = experiment: In vivo neurotoxicity at 600mg/kg, number of animals exhibiting neurotoxicity in the rotarod test / number of animals tested 0.5 hr; 4/4; type: toxicity, organism-based
Mus musculus [29] = experiment: In vivo anticonvulsant activity against pentylene tetrazole seizure threshold(SMC) in mice 0.5 hr after sc administration; + indicates activity at 600 mg/kg.; type: functional, organism-based; parameters: dose 600 mg/kg
Rattus norvegicus = organism: Rattus norvegicus; experiment: as §1; type: tissue-based; how it was run: as §2
[30] = target: T1, GABA-A receptor; anion channel (Rattus norvegicus); experiment: Displacement of [3H]GABA from Gamma-aminobutyric acid A receptor binding sites in brain homogenates (relative to 1 mM GABA) at 100 uM; type: tissue-based; how it was run: as §3

COP(=O)(OC)Oc1ccc([N+](=O)[O-])c(C)c1 [FENITROXON]
logP [1]: 1.69

CCOP(=S)(OCC)Oc1ccc([N+](=O)[O-])cc1 [PARATHION]
logP [1]: 2.98

COP(=S)(OC)Oc1ccc([N+](=O)[O-])cc1 [METHYL PARATHIONE]
logP [1]: 2.51

CCOP(=O)(OCC)Oc1ccccc1NC(C)=O
Anticonvulsant activity (Mus musculus [2]): active at 300 mg/kg
Anticonvulsant activity (Mus musculus [3]): active at 300 mg/kg
Anticonvulsant activity (Mus musculus [4]): active at 300 mg/kg

COP(=S)(OC)Oc1ccc([N+](=O)[O-])c(C(C)C)c1
logP [1]: 4.05

CCOP(=S)(OCC)Oc1ccc(SC)c(Cl)c1
logP [1]: 5.06

COP(=O)(OC)Oc1cc(C)c([N+](=O)[O-])c(C)c1
logP [1]: 2.57

CCOP(=O)(OCC)Oc1ccc([N+](=O)[O-])cc1 [PARAOXON]
logP [1]: 1.64

COP(=O)(OC)Oc1ccc([N+](=O)[O-])cc1Cl
logP [1]: 1.83

COP(=S)(OC)Oc1ccc([N+](=O)[O-])c(Cl)c1 [CHLORTHION]
logP [1]: 3.45

CC(C)(C)CC(C)(C)NP(=O)(Oc1ccccc1)Oc1ccccc1
inhibition [5]: 65%
Anticonvulsant activity (Mus musculus [6]): active at 600 mg/kg

CC(C)OP(=O)(OC(C)C)c1cccc(N)c1
Anticonvulsant activity (Mus musculus [7]): activity at 300 mg/kg
Anticonvulsant activity (Mus musculus [8]): activity at 300 mg/kg
Toxicity (Mus musculus [9]): 2
Toxicity (Mus musculus [10]): 4

CCOP(=O)(CCCN)OCC
Toxicity (Mus musculus [11]): 0
Toxicity (Mus musculus [12]): 1

CCOP(=S)(OCC)Oc1ccc(SC)cc1Cl
logP [1]: 4.4

CN1C(=O)CC(c2ccccc2)C1=O (configuration not stated) [PHENSUXIMIDE]
ED50 (Mus musculus [13]): 112 mg/kg

CC1(C)COP(=S)(c2ccccc2)N1 (configuration not stated)
inhibition [5]: 15%
Anticonvulsant activity (Mus musculus [6]): active at 600 mg/kg

CCOP(=O)(OCC)Oc1ccc(SC)c(Cl)c1
logP [1]: 3.21

COP(=O)(OC)Oc1ccc([N+](=O)[O-])cc1 [DIMETHYL 4-NITROPHENYL PHOSPHATE]
logP [1]: 1.27

CC(=O)Nc1ccccc1OP(=O)(Oc1ccccc1)Oc1ccccc1
inhibition [14]: 54%
Anticonvulsant activity (Mus musculus [15]): inactive
inhibition [5]: 36%
Anticonvulsant activity (Mus musculus [16]): inactive
Anticonvulsant activity (Mus musculus [17]): inactive
Toxicity (Mus musculus [18]): Not Active
Toxicity (Mus musculus [19]): Not Active
Anticonvulsant activity (Mus musculus [20]): inactive

COP(=O)(OC)c1cccc(N)c1
inhibition [14]: 13%
Anticonvulsant activity (Mus musculus [21]): Active
inhibition [5]: 13%
Toxicity (Mus musculus [11]): 0
Anticonvulsant activity (Mus musculus [22]): Active
Anticonvulsant activity (Mus musculus [23]): inactive
Toxicity (Mus musculus [24]): 0
Anticonvulsant activity (Mus musculus [25]): Active

CCOP(=O)(OCC)Oc1ccccc1 [PHOSPHORIC ACID DIETHYL ESTER PHENYL ESTER]
logP [1]: 1.64

NCCCP(=O)(O)O
inhibition [14]: 12%
Anticonvulsant activity (Mus musculus [15]): inactive
inhibition [5]: 91%
Anticonvulsant activity (Mus musculus [16]): inactive
Anticonvulsant activity (Mus musculus [17]): inactive
Toxicity (Mus musculus [18]): Not Active
Toxicity (Mus musculus [19]): Not Active
Anticonvulsant activity (Mus musculus [20]): inactive

COP(=S)(OC)Oc1cc(C)c([N+](=O)[O-])c(C)c1
logP [1]: 3.89

Nc1cccc(P(=O)(O)O)c1
Toxicity (Mus musculus [11]): 0
Toxicity (Mus musculus [24]): 0

CCOP(=S)(OCC)Oc1ccccc1
logP [1]: 3.46

CCOP(=O)(OCC)Oc1ccc(SC)cc1Cl
logP [1]: 3.05

CCOP(=O)(OCC)c1cccc(N)c1
Toxicity (Mus musculus [26]): 1
Anticonvulsant activity (Mus musculus [7]): activity at 300 mg/kg
Anticonvulsant activity (Mus musculus [27]): activity at 300 mg/kg
Anticonvulsant activity (Mus musculus [8]): activity at 300 mg/kg
Toxicity (Mus musculus [28]): 4
Anticonvulsant activity (Mus musculus [29]): activity at 300 mg/kg

COP(=O)(OC)Oc1ccc([N+](=O)[O-])c(Cl)c1
logP [1]: 1.83

CC(=O)Nc1ccccc1OP(=O)(Oc1ccccc1NC(C)=O)c1ccccc1
inhibition [14]: 46%
Anticonvulsant activity (Mus musculus [15]): inactive
Anticonvulsant activity (Mus musculus [16]): inactive
Anticonvulsant activity (Mus musculus [17]): inactive
Toxicity (Mus musculus [18]): Not Active
Toxicity (Mus musculus [19]): Not Active
Anticonvulsant activity (Mus musculus [20]): inactive

CCOP(=S)(OCC)Oc1ccccc1NC(C)=O
inhibition [5]: 35%

CCc1cc(OP(=S)(OC)OC)ccc1[N+](=O)[O-]
logP [1]: 3.84

NCCOP(=O)(O)Oc1ccccc1
inhibition [14]: 13%
Anticonvulsant activity (Mus musculus [15]): inactive
inhibition [5]: 40%
Anticonvulsant activity (Mus musculus [16]): inactive
Anticonvulsant activity (Mus musculus [17]): inactive
Anticonvulsant activityAnticonvulsant activity (Mus musculus [20]): inactive

COP(=S)(OC)Oc1ccc([N+](=O)[O-])cc1Cl [DICAPTHON]
logP [1]: 3.44

CCCCN1C(=O)CCP1(=O)c1ccccc1 (configuration not stated)
inhibition [14]: 17%
inhibition (Rattus norvegicus): 67%

COP(=O)(OC)Oc1ccc([N+](=O)[O-])c(C(C)C)c1
logP [1]: 2.57

COP(=S)(OC)Oc1cccc(NC(C)=O)c1
inhibition [30]: inactive

Nc1cccc(P(=O)(Oc2ccccc2)Oc2ccccc2)c1
inhibition [5]: 51%

CCc1cc(OP(=O)(OC)OC)ccc1[N+](=O)[O-]
logP [1]: 2.19

CC(CNP(=O)(Oc1ccccc1)Oc1ccccc1)NP(=O)(Oc1ccccc1)Oc1ccccc1 (configuration not stated)
inhibition [5]: 20%

COP(=S)(OC)Oc1ccc([N+](=O)[O-])c(C)c1 [FENITROTHION]
logP [1]: 3.3

Reference: ChEMBL document CHEMBL1122654, “Phosphorus analogues of gamma-aminobutyric acid, a new class of anticonvulsants” (J Med Chem, 1984)
